Bioassay records as filed in PubChem BioAssay.
E coli WT exp: growth inhibitors of wild-type E. coli, primary screen, strain BW25113, expanded library, OD600 | OD600 absorbance | growth inhibition, % at 100 µM | 98,000 compounds, 0.15% hits | AID 710, 2007;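 active means growth inhibition above about 50% at one test dose, limit read from the data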;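 further: growth measured after 20 h incubation at 37 °C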
Cav3 T inh: Cav3.2 calcium influx blockers – cell-based, Fluo-4 calcium fluorescence, FDSS, MLSMR library, primary screen; AID 449739, 2010; 100,000 compounds, 4% hits; B-score at 10 µM; Cav3.2-expressing cells; hits give low values;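 active means single-dose well whose peak fluorescence ratio is a statistical outlier from its plate by either plate-standardised score or position-corrected B-score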
PostGolgi yeast: phenotypic screen on post-Golgi transport, primary screen | post-Golgi transport phenotypic cell assay | AID 739, 2007 | inhibition, % at 10 µM | 98,000 compounds, 0.9% hits;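 further: yeast cells grown in 1536-well plates; yeast grown about 18 h at 30C before absorbance read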
Pyk2 oligo antag: antagonists of Pyk2 self-association, primary screen, Q293 cells, FERM NanoBiT luminescence, HTS. Protein-tyrosine kinase 2-beta (Homo sapiens), Q14289. hits give low values. z-score (the deposit names both 25 µM and 10 µM). 99,000 compounds, 0.83% hits. AID 1347419, 2020;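 active means Z-score of -3 or lower, scaled per plate to the spread of control and sample wells; inactive means z-score above -3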;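 further: negative z-score means lost luminescence so less FERM oligomerization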
Target sequence (Q14289 whole entry, looked up): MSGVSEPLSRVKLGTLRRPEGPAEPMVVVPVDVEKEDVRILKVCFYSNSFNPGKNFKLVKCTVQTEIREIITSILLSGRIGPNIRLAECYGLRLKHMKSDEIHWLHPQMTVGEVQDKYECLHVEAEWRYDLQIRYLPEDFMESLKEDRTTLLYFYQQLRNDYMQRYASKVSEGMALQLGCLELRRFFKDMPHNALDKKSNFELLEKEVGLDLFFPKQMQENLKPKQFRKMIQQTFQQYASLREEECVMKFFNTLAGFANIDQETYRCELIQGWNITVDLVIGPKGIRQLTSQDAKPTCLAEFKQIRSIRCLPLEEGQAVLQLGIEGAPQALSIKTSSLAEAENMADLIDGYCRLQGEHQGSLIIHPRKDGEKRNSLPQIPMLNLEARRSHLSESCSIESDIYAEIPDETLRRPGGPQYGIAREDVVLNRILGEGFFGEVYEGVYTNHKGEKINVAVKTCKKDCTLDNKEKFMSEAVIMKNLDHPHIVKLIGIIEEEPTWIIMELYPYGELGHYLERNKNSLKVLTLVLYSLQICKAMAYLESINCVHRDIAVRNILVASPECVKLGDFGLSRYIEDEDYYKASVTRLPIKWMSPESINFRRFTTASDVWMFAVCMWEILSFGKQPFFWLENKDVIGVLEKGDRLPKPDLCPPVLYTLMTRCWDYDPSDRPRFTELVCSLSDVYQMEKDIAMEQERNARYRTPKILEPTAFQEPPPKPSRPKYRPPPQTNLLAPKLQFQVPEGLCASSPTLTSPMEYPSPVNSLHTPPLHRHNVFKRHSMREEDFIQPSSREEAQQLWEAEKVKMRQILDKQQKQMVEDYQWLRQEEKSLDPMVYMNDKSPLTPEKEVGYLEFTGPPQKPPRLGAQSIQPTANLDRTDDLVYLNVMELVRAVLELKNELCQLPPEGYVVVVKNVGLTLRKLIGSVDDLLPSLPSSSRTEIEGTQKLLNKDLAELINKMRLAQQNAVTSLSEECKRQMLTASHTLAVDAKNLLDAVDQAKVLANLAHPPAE
PostGolgi ctrl: growth inhibition of yeast control strain, primary screen, counter-screen for post-Golgi transport modulator project; AID 738, 2007; 98,000 compounds, 5% hits; efflux-deficient yeast background strain, growth absorbance A615, 16 h; inhibition, % at 10 µM
Ecoli tolC: growth inhibitors of E. coli tolC mutant, primary screen, strain BW25113 ΔtolC::kan, 384-well; OD615; growth inhibition, % at 10 µM (by protocol); 65,000 compounds, 2.2% hits; AID 573, 2007;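 active means growth inhibition at or above a cutoff equal to the mean over every tested compound plus 3 SD, cut at about 60% in these data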;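 further: growth measured after 20 h incubation at 37 °C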
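Test system: tolC-deleted E. coli BW25113 | Medium: LB with kanamycin 50 µg/mL | Compound dosing: Single concentration, 10 µM final per compound | Schedule: 37 °C, 20 h exposure | Measured by: OD at 615 nm | Evaluation: Percent growth inhibition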
A number is an active result; i = inactive; nt = no result shown. This is a sample that favours compounds with a hit; in the whole collection about 8.7% have one here. Unless noted, no stated cut-off is given here; in the data, active means inhibition above about 30%; inactive means the rest.

SMILES	E coli WT exp	Cav3 T inh	PostGolgi yeast	Pyk2 oligo antag	PostGolgi ctrl	Ecoli tolC
Cc1nn(Cc2ccccc2)c(C)c1NC(=O)c1cc(-c2ccco2)on1	i	-6.2	i	i	i	i
O=C(c1ccc(Cl)cc1Cl)C1(n2cncn2)Oc2ccccc2C1O (stereo not drawn)	i	i	100	i	96	i
Cc1c(Cl)cccc1NC(=O)CC(NCCN1CCOCC1)C(=O)O (stereo not drawn)	nt	nt	nt	nt	nt	i
CCOc1ccc(Br)cc1/C=N/O	i	i	i	i	i	i
Cc1ccc(Nc2nc(CSc3nnc(-c4cccs4)o3)cs2)cc1	i	i	i	i	i	i
O=C(CCc1nc(-c2ccccc2F)no1)NC1CCN(Cc2ccccc2)CC1	i	i	i	i	i	i
CCOC(=O)CSc1nc2ccccc2c(=O)n1CC1CCC(C(=O)NCc2ccco2)CC1 (stereo not drawn)	i	i	i	i	36	i
CCOc1ccc(CN(C(=O)c2oc3cc(C)ccc3c2C)C2CCS(=O)(=O)C2)cc1 (stereo not drawn)	i	i	i	i	35.3	nt
O=S(=O)(Nc1ccc2oc(-c3ccccc3)nc2c1)c1ccccc1	i	i	i	i	32.7	100.0
CCC(CC)C(=O)NCCc1cc2ccc(OC)cc2[nH]c1=O	i	nt	i	i	i	i
CC(C)C(C)NC(=O)COc1ccc(-c2ccccc2)cc1 (stereo not drawn)	i	i	32.0	i	i	nt
CC(Nc1ccccc1)c1cc(Cl)ccc1O (stereo not drawn)	nt	-7.1	nt	i	nt	nt
Cc1cc(C(=O)OC(C)C(=O)Nc2nc(-c3ccccc3)cs2)c(C)o1 (stereo not drawn)	i	i	i	i	37	nt
CCCCNC(=O)[C@H](CSCc1ccccc1)N1Cc2ccccc2C1=O	nt	i	nt	nt	nt	nt
CC(=O)Nc1cccc(NC(=O)CSc2nnc(Cc3cccn3C)n2-c2ccc(F)cc2)c1	i	i	i	i	i	i
N#CCSc1nnc(-c2ccccc2O)n1CCc1ccccc1	i	i	i	i	i	i
CCc1nnc(NC(=O)CSc2nnc(-c3ccccc3O)n2-c2ccc(C)cc2C)s1	i	-8.96	i	-3.78	i	i
O=C1C(=O)N(Cc2ccco2)C(c2cccc(Cl)c2)/C1=C(\O)c1ccc2c(c1)OCCO2 (stereo not drawn)	i	i	i	i	i	70
CC(=O)SCC(Cc1ccccc1)C(=O)NCC(=O)OCc1ccccc1 (stereo not drawn)	nt	-5.21	nt	nt	nt	nt
O=S(=O)(c1ccc(Br)cc1)N1CCN(c2cc(-c3ccccc3)nc3ncnn23)CC1	i	i	i	i	i	i
CC(=O)Nc1ccc(S(=O)(=O)N2CCc3c(Cl)cccc3C2)cc1	i	-4.3	i	nt	i	nt
Cc1ccc(Cl)cc1N1CCN(C(=O)c2cc3c(=O)n(C)c4ccccc4c3n2C)CC1	i	i	i	nt	44.7	i
CCCc1cc(C(=O)Cc2nc3ccccc3s2)c(O)cc1O	i	i	i	i	i	nt
CCOc1ccccc1OCCCOc1ccc([N+](=O)[O-])cc1Cl	i	i	i	i	37.9	nt
O=S(=O)(Nc1ccc(S(=O)(=O)N2CCCCCC2)cc1)c1cccs1	i	i	i	i	i	nt
SMILES	E coli WT exp	Cav3 T inh	PostGolgi yeast	Pyk2 oligo antag	PostGolgi ctrl	Ecoli tolC
Cc1cc(NC(=O)CCC(=O)N(Cc2cccs2)C(C(=O)NC2CCCC2)c2ccncc2)no1 (stereo not drawn)	i	i	i	i	i	i
Cc1nnc(Nc2ccccn2)c2ccccc12	i	nt	i	i	65	i
O=C(CSc1nc2ccc(NC(=O)CSc3nnnn3Cc3ccccc3)cc2s1)Nc1ccccc1	nt	i	nt	i	nt	nt
Cc1ccc(-c2csc3nnc(SCC(=O)Nc4cccc(C)n4)n23)cc1	i	nt	34.7	i	i	i
CCNc1nc(NC(C)C)nc(SCCOc2ccc(C)cc2)n1	i	i	i	i	31	nt
Cc1ccc2[nH]cc(CCNC(=O)Nc3ccccc3)c2c1	i	-3.9	i	i	i	nt
CCOc1ccc(C(=O)NC(Cc2ccccc2)C(=O)OC)cc1 (stereo not drawn)	i	i	i	i	i	nt
COc1ccnc(Oc2ccc(C)cc2C)c1C#N	i	i	i	i	i	nt
O=C(CSc1nnc(CNC(=O)c2ccccc2F)o1)c1ccccc1	i	i	i	i	i	i
O=C(CCc1ccc(Oc2cc([N+](=O)[O-])cc([N+](=O)[O-])c2)cc1)N1CCCCC1	i	i	i	i	i	nt
